Tests used:
[1] = Cytotoxicity against human H4 cells after 72 hrs; type: cell-based
How it was run: (§1)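 Cells kept in DMEM with 5% foetal calf serum, L-glutamine, penicillin/streptomycin at 37 °C, 5% CO2. Seeded cells exposed to 3-fold serial dilutions (starting 0.5 mg/mL; DMSO stock, final DMSO <0.1%) for 72 h at 37 °C. Treated wells (n=2) compared with controls (n=24). CC50 taken from concentration-effect curve.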

[2] = Cytotoxicity against human Caco-2 cells after 72 hrs; type: cell-based; how it was run: as §1
[3] = Ratio of CC50 for human Caco-2 cells to IC50 for rotavirus RF assessed by inhibition of infectivity following virus attachment

| Structure (SMILES) | CC50 at 72 h [1] [µM] | CC50 at 72 h [2] [µM] | Ratio CC50/IC50 [3] |
| --- | --- | --- | --- |
| C=C1[C@@H](CO)O[C@H](n2ccc(=O)[nH]c2=O)[C@@H](O)[C@H]1O | 1850 | – | – |
| O=C1C=C[C@@H](n2ccc(=O)[nH]c2=O)O[C@@H]1CO | 2100 | – | – |
| C=C1C=C[C@@H](n2ccc(=O)[nH]c2=O)O[C@@H]1CO | 2120 | – | – |
| C=C1C=C[C@@H](n2ccc(=O)[nH]c2=O)O[C@@H]1COC(c1ccccc1)(c1ccccc1)c1ccccc1 | 1040 | – | – |
| Cc1cn([C@H]2C[C@H](N=[N+]=[N-])[C@@H](CO)O2)c(=O)[nH]c1=O [ZIDOVUDINE] | – | 56.1 | 2.5 |

Source: ChEMBL document CHEMBL1156702, “Synthesis and molecular modelling of unsaturated exomethylene pyranonucleoside analogues with antitumor and antiviral activities” (Eur J Med Chem, 2008)
